Screens deposited in PubChem by Broad Institute.
Rows were chosen to be rich in hits. Some 3% of all compounds tested hit in one or more screens of this group.
esBAF inh = inhibitors of esBAF chromatin remodeling in mouse ES cells; Bmi1-luciferase knock-in reporter, 24 h; 100% = twice the neutral-well signal; reporter increase, % at 12.5 µM; 2% of 350,000 active; in the data active = activation above about 40%; inconclusive = no clear call, values can overlap the other calls;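 note: 0% = median of the plate's neutral control wells and 100% = double that signal; a rise in the Bmi1 reporter signal indicates esBAF inhibition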
Wnt act = activates Wnt/beta-catenin signaling in a reporter cell assay | AID 743398 | activator, plate reader | 1.2% of 300,000 active | activation, % at 9.35 µM; in the data active = activation above about 30%, passing the limit was not always enough; inconclusive = no clear call, values can overlap the other calls;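 note: 0% = neutral control wells and 100% = positive control wells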
Xi reactivation = reactivates the inactive X chromosome in mouse fibroblasts | 0.055% of 360,000 active | XiGFP mouse fibroblasts, % GFP-positive cells imaging, 3 d; cells co-treated with 5-aza-dC sensitizer; scaled so ellipticine positive control = 100% | activation, % at 7.58 µM | AID 743238;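 active = mean normalized replicate activation at least 10% and every replicate at or above 10%; inconclusive = only one of the two criteria met; inactive = mean below 10% and not all replicates reach 10%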;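 note: 0% = median of on-plate neutral control wells and 100% = ellipticine 6 µM median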
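System: 68-5-11 XiGFP fibroblast line | Buffer or medium: DMEM containing 5-aza-dC | Compound: Single point | Times: Compounds 3 days, fix/stain 15 min at room temperature | Benchmarks: Positive control ellipticine, 6 µM final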
MITF act = increases MITF-driven TRPM1 promoter luciferase signal. SK-MEL-5 TRPM1-promoter luciferase, 24 h; % of positive control, neutral wells = 0. 0.75% of 300,000 active. activation, % at 12.5 µM;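 active = mean activation of at least 80% with every replicate also reaching 80%; inconclusive = mean reaches 80% but some replicate falls short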;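 note: 0% = neutral control wells and 100% = parthenolide positive control wells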
NSD2 inh = inhibitors of human histone methyltransferase NSD2; NSD2 peptide methylation, AlphaScreen, 120 min; O96028; 0.54% of 310,000 active; inhibition, % at 12.5 µM; in the data active = inhibition above about 50%
Casp6 inh = caspase-6 (human) enzyme inhibition | P55212 | AID 686996 | inhibition, % at 12.5 µM | 0.53% of 350,000 active | purified caspase-6, Z-VEID-R110 cleavage fluorescence;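 active = mean inhibition across replicates at least about 35%, with every replicate also reaching that limit, limit read from the data; inconclusive = only one of the two criteria met; inactive = neither criterion met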;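 note: 0% = median of neutral control wells and 100% = no fluorescence left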
Target sequence (P55212 24-179 limits assumed): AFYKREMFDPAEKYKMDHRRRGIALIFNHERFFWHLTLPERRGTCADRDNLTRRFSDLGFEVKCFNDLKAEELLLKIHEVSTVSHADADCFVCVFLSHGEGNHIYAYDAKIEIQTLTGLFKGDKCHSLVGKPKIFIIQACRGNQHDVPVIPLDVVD
Target sequence (P55212 194-293 limits assumed): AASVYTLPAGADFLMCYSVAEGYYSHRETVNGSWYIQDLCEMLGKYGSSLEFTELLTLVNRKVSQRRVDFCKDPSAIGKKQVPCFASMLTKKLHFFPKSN
* = called active by the depositor; ? = inconclusive; . = no result given.

SMILES	esBAF inh	Wnt act	Xi reactivation	MITF act	NSD2 inh	Casp6 inh
Fc1ccc2cc(-c3cccnc3)ncc2c1	50*	7	0	35	.	0
CO[C@H]1CN(C)C(=O)c2ccc(NC(=O)Cc3ccccc3)cc2OC[C@@H](C)N(C)C[C@H]1C	-3	.	?	.	.	2
O=C1C(Cl)=C(NCc2ccco2)C(=O)c2ccccc21	.	-2	0	-93	71*	99*
COc1ccc(/C=N/Nc2ccc([N+](=O)[O-])cc2)cc1O	81*	33*	0	104*	1	6
COc1ccc(-c2cn3cccc(C)c3n2)cc1Br	99*	35*	0	50	-1	.
S=C(c1ccc(-c2ccc(Cl)cc2Cl)o1)N1CCCC1	.	33*	0	.	1	1
Cc1cc(C2(O)C(=O)Nc3ccccc32)ccc1F (configuration not stated)	-11	-2	0	7	4	36*
Cn1c(N)c(S(=O)(=O)N2CCCC2)c(=O)n(C)c1=O	8	30*	0	1	-1	3
COCCOc1cc(NC(=O)c2cccc(OC)c2)c(Cl)cc1Cl	.	-3	0	-4	-1	4
Cc1ccc([N+](=O)[O-])cc1S(=O)(=O)Nc1cccc(-c2ccc(N3CCCC3)nn2)c1	18	6	0	26	0	3
CN1CCc2c(sc(NC(=O)c3ccc4ccccc4c3)c2C(N)=O)C1	-15	.	.	121*	-1	.
Cc1ccc(S(=O)(=O)/N=C(/NC(=S)Nc2ccccc2)c2ccccc2)cc1	55*	?	.	44	-1	.
O=C(C[C@@H]1CC[C@H](NC(=O)C2CCOCC2)[C@@H](CO)O1)NCc1ccncc1	.	.	0	.	.	1
COc1ccccc1Cn1c(/C=C/c2ccccc2)nc2ccccc21	.	38*	0	39	-6	.
O=C(O)CCCC(=O)Nc1ccc(OCc2nc3ccccc3s2)cc1	31	51*	0	0	-2	17
COC(=O)C1CCN(C(=O)c2cc(-c3ccco3)nc3ccccc23)CC1	-4	-1	0	-7	4	58*
COc1ccc2nc(NC(=O)c3ccccc3[N+](=O)[O-])sc2c1	50*	8	0	16	4	-2
CN1CCN(c2cc(N3CCN(C(=O)c4ccco4)CC3)c3c4c(onc24)-c2ccccc2C3=O)CC1	-39	.	.	-5	.	.
COc1ccccc1NC(=O)N[C@H]1CC[C@H](CCNS(=O)(=O)c2ccc(C)cc2)O[C@@H]1CO	.	.	-1	.	.	2
Cc1ccc(SCC(=O)c2ccc(CC(=O)O)s2)cc1	.	1	0	.	16	65*
O=C(NC1CCCCC1)N[C@H]1CC[C@H](CCNS(=O)(=O)c2ccc(Cl)cc2)O[C@H]1CO	19	.	0	.	.	-7
COc1ccc(S(=O)(=O)Nc2ccc3c(c2)C(=O)N([C@@H](C)CO)C[C@H](C)[C@H](CN(C)Cc2ccc(C(=O)Nc4ccccc4N)cc2)O3)cc1	-28	.	0	.	.	-2
COc1ccc2c3c([nH]c2c1)[C@@H](CO)N(C(=O)c1ccccc1)CC31CN(C)C1	.	.	0	.	.	.
O=C(Nc1ccc(F)cc1)c1ccc2c(c1)S(=O)(=O)N=C1CCCCCN12	13	1	0	7	-2	-4
O=C(Cc1cccs1)NCc1cccc(Cl)c1	50*	8	0	61	-2	-2
SMILES	esBAF inh	Wnt act	Xi reactivation	MITF act	NSD2 inh	Casp6 inh
C[C@@H]1CN([C@H](C)CO)C(=O)c2cc(C#CCN(C)C)cnc2O[C@H]1CN(C)Cc1ccccn1	3	.	0	.	.	-2
COc1cccc(NC(=O)c2ccc3c(c2)CCCC3)c1	27	0	0	46	-5	4
COc1ccc([C@@H]2C/C=C\C[C@@H](c3ccc(F)cc3)NC(=O)CCC(=O)N2)c(OC)c1	.	.	0	.	.	.
COC(=O)CCC(=O)c1oc2ccc(Br)cc2c1N	11	.	.	90*	-1	.
COc1cccc(NC(=O)Nc2cc(C)on2)c1	16	3	0	15	-5	0
COc1cc2c(ccc3cc(OC)c(OC)c(O)c32)cc1O	-5	-2	.	-49	.	86*
C[C@@H]1CN([C@@H](C)CO)C(=O)c2cc(C3=CCCCC3)cnc2O[C@@H]1CN(C)C(=O)Nc1ccccc1	3	.	0	.	.	2
CCCN1C(=O)c2ccc(C(=O)Nc3nccs3)cc2C1=O	43*	3	.	.	-2	2
COc1cccc(NC(=O)Nc2ccc(C)c(Cl)c2)c1	55*	12	0	?	-7	2
COc1ccc(/C=C2\SC(=O)N(CC(=O)Nc3ccc(O)cc3)C2=O)cc1OC	-9	0	0	3	1	0
O=C(C[C@H]1C[C@@H]2c3cc(NC(=O)NC4CCCCC4)ccc3O[C@@H]2[C@H](CO)O1)NCc1ccccn1	4	.	0	.	.	-1
Cc1cc(OCc2cc(C(=O)NC3CCC3)no2)cc(C)c1Cl	0	.	.	18	-1	.
Cc1ccc(NC(=O)/C(Cl)=C\c2ccccc2)cc1	-38	17	0	44	14	-3
COc1ccc2c3c([nH]c2c1)[C@@H](CO)N(C(=O)CN1CCOCC1)CC31CN(C(=O)NC(C)C)C1	.	.	0	.	.	.
Cc1noc(C)c1COC(=O)c1ccc(-c2nc3ccccc3s2)s1	65*	.	.	62	-2	.
O=C(Nc1ccccc1)C1CCN(S(=O)(=O)c2ccc3c(c2)OCCO3)CC1	.	-1	0	0	2	36*
CCCCNC(=O)C1(C)CCCCN1C(=O)c1c(C)noc1C (configuration not stated)	4	33*	0	.	1	0
CN(C)c1cccc(O)c1	6	8	.	0	.	0
O=C(c1cc2ccccc2o1)N1CCN(Cc2nc3ccccc3s2)CC1	45*	2	0	.	3	5
Cn1cccc1C(=O)NCC1COc2ccccc2O1 (configuration not stated)	55*	?	0	88*	.	-78
O=c1oc(CCO)cc2ccc(-c3ccc4[nH]ccc4c3)cc12	50*	43*	0	117*	.	0
COCCOC(=O)N1C(=O)[C@@]2(c3ccccc31)[C@H](c1ccccc1OCCO)N1[C@H](c3ccccc3)[C@H](c3ccccc3)OC(=O)[C@H]1[C@@H]2C(N)=O	.	.	.	.	.	2
COc1ccc(OCC(=O)N/N=C\c2ccco2)cc1	.	-1	0	-3	0	2
Cc1ccc2oc(=O)c(/C=C(\O)c3cccs3)nc2c1	.	35*	1	.	-2	-3
Cc1c(/C(O)=C2/C(=O)C(=O)N(CCN3CCOCC3)C2c2cccs2)cnn1-c1ccccc1 (configuration not stated)	-11	.	.	.	-6	.
CC(=O)Oc1ccc2cc(-c3nc4ccccc4n3C)c(=O)oc2c1	39	.	.	26	2	.
COCc1nc2ccccc2n1Cc1ccc(Br)cc1	50*	.	.	19	1	.
Nc1nc2ccc(O)cc2s1	-9	2	.	.	-1	.
CCC(=O)Nc1ccc2c(c1)C(=O)N(C)[C@@H]1CC[C@H](CC(=O)NC3Cc4ccccc4C3)O[C@@H]1CO2	1	.	0	.	.	-6
